In PMC2662489 (Biochemical Journal, 2009):
Read-outs that look alike come from different tables or passages of the source. One block for each molecule: values may come before it.

How the values were obtained:
[1] = biological target: T1, MsbA-MIANS (Escherichia coli, UniProt P60752); experiment: MIANS fluorescence quenching titration of MsbA-MIANS; assay type: binding; settings: for Concentration-dependent quenching of MIANS fluorescence: titration of MsbA-MIANS with negatively charged drugs
[2] = biological target: T1, MsbA-MIANS; experiment: Dual sequential titration of MsbA-MIANS fluorescence quenching; assay type: binding; settings: for Effect of lipid A pre-binding on ligand binding affinity (in words): ATP at 10 °C, daunorubicin and p[NH]ppA at 23 °C; for Binding affinity of drug after prior binding of nucleotide (in words): ATP bound first, results not shown
How it was run: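 MIANS-labelled MsbA (100 μg/ml) was prepared by labelling with 10 μM MIANS, quenching with DTE and dialysing. It was held in 100 mM Hepes, 50 mM NaCl, 5 mM MgCl2, 0.05% DM, pH 7.5, at 23 °C, or 10 °C for ATP to prevent hydrolysis. […] Data were fitted to a single-site model for Kd and ΔFmax.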

[3] = biological target: T2, MsbA (Escherichia coli, UniProt P60752); experiment: ATPase activity assay; assay type: biochemical; settings: ATP 0.05-10 mM, 0.05% DM
How it was run: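 Purified His-tagged MsbA (~100 μg/ml in 0.05% (w/v) DM) assayed colorimetrically for free Pi liberated from ATP across varied ATP levels. Labelled enzyme was first reacted with 10 μM MIANS for 2 h at 23 °C in the dark. Unreacted MIANS was quenched with 1 mM DTE before the ATPase measurement.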

[4] = biological target: T2, MsbA; experiment: Modulation of the rate of MsbA labelling by MIANS; assay type: biochemical
[5] = 23 °C, MsbA 100 μg/ml in 0.05% DM, single-site fit
[6] = 10 °C, MsbA 100 μg/ml in 0.05% DM, ligand alone
[7] = 10 °C, titrated after daunorubicin
[8] = Kd, 23 °C, MsbA 100 μg/ml in 0.05% DM, single-site fit

T1 sequence (P60752 whole entry): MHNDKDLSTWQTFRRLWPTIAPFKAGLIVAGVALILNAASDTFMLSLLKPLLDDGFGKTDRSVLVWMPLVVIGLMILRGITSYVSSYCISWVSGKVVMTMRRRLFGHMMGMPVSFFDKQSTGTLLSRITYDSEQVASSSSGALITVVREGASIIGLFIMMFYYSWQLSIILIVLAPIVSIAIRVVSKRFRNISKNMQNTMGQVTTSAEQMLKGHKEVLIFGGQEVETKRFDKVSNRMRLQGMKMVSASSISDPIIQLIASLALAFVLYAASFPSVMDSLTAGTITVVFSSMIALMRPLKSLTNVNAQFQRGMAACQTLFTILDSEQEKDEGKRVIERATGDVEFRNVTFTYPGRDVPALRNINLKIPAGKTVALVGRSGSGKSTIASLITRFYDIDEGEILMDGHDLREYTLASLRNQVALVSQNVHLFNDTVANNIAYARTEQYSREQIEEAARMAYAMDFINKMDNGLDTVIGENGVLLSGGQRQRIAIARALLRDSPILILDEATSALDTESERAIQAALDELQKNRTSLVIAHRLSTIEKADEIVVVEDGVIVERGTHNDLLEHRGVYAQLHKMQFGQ
T2 sequence (P60752 whole entry): as above

Molecule: Nc1ncnc2c1ncn2[C@@H]1O[C@H](COP(=O)(O)OP(=O)(O)NP(=O)(O)O)[C@@H](O)[C@H]1O [p[NH]ppA, adenosine 5′-[β,γ-imido]triphosphate]
- Kd [1, 5]: 470 ± 30 µM
- Kd ([2]; 23 °C, titrated after lipid A): 650 ± 80 µM
- Maximal quenching (ΔFmax/F0×100) ([2]; 23 °C, titrated after lipid A): 23.2±1.2%
- Effect of lipid A pre-binding on ligand binding affinity (in words) [2]: relatively unaffected

Molecule: CC(C)[C@@H]1NC(=O)[C@H](C)OC(=O)[C@@H](C(C)C)NC(=O)[C@@H](C(C)C)OC(=O)[C@H](C(C)C)NC(=O)[C@H](C)OC(=O)[C@@H](C(C)C)NC(=O)[C@@H](C(C)C)OC(=O)[C@H](C(C)C)NC(=O)[C@H](C)OC(=O)[C@@H](C(C)C)NC(=O)[C@@H](C(C)C)OC1=O [Valinomycin]
- Kd [1]: 0.35 ± 0.04 µM
- Initial rate of labelling [4]: 66.8±3.4 ms^−1
- Labelling efficiency [4]: 101±3.2%

Molecule: Nc1ncnc2c1ncn2[C@@H]1O[C@H](CO[P@](=O)(O)O[P@](=O)(O)O[P@@](=O)(O)S)[C@@H](O)[C@H]1O [ATP[S], adenosine 5´-[γ-thio]triphosphate]
- Kd [1, 8]: 1.82 ± 0.29 µM

Molecule: COc1cccc2c1C(=O)c1c(O)c3c(c(O)c1C2=O)C[C@@](O)(C(C)=O)C[C@@H]3O[C@H]1C[C@H](N)[C@H](O)[C@H](C)O1 [Daunorubicin]
- Maximal quenching (ΔFmax/F0×100) [1, 5]: highest quenching
- Kd ([1]; 23 °C, MsbA reconstituted into egg PC proteoliposomes): essentially the same
- Kd ([1]; Kd, 10 °C, MsbA 100 μg/ml in 0.05% DM, ligand alone): 2.97 ± 0.23 µM
- Kd [1, 8]: 4.6 ± 0.2 µM
- Kd ([1]; Kd, 23 °C, MsbA reconstituted into egg PC proteoliposomes): 4.3 ± 0.79 µM
- Initial rate of labelling [4]: 27.4±2.3 ms^−1
- Labelling efficiency [4]: 87.2±1.3%
- Initial rate of labelling ([4]; listed as daunorubicin): the most
- Reduction in binding affinity after pre-binding of lipid A ([2]; 10 °C): ~2 fold
- Effect of lipid A pre-binding on ligand binding affinity (in words) [2]: did not affect
- Binding affinity of drug after prior binding of nucleotide (in words) [2]: reduced
- Kd ([2]; Kd, 10 °C, titrated after ATP): 9.59 ± 0.39 µM
- Kd ([2]; Kd, 10 °C, titrated after lipid A): 5.03 ± 0.11 µM
- Kd ([2]; Kd, 23 °C, titrated after lipid A): 4.42 ± 0.33 µM

Molecule: CCn1cc(C(=O)O)c(=O)c2cc(F)c(N3CCNCC3)cc21 [norfloxacin]
- Concentration-dependent quenching of MIANS fluorescence [1]: No concentration-dependent quenching

Molecule: Lipid A
- Maximal quenching (ΔFmax/F0×100) [1, 6]: 6.02±0.11%
- Labelling efficiency ([4]; 23 °C, MIANS:MsbA stoichiometry after 2000 s, drug at ~5-fold its Kd (2-40 μM)): 118±9.2%
- Increase of ΔFmax for quenching when daunorubicin was bound first [2]: 2 fold
- Reduction of binding affinity when ATP was pre-bound ([2]; 10 °C): ~8 fold
- Maximal quenching (ΔFmax/F0×100) ([2]; 10 °C, titrated after ATP): 17.7±1.0%
- Maximal quenching (ΔFmax/F0×100) [2, 7]: 7.31±0.50%
- Reduction of binding affinity when p[NH]ppA was pre-bound ([2]; 23 °C): ~3 fold
- Maximal quenching (ΔFmax/F0×100) ([2]; 23 °C, titrated after daunorubicin): 15.7±1.4%
- Maximal quenching (ΔFmax/F0×100) ([2]; 23 °C, titrated after p[NH]ppA): 10.9±1.2%

Molecule: Nc1ncnc2c1ncn2[C@@H]1O[C@H](COP(=O)(O)OP(=O)(O)O)[C@@H](O)[C@H]1O [ADP]
- Kd [1, 5]: 130 ± 60 µM
- Maximal quenching (ΔFmax/F0×100) [1, 5]: 8.48±0.4%

The remaining lines, values ahead:

- Concentration-dependent quenching of MIANS fluorescence [1]: No concentration-dependent quenching
Molecule: O=C(O)c1cn(C2CC2)c2cc(N3CCNCC3)c(F)cc2c1=O [ciprofloxacin]

- Kd [1, 6]: 3050 ± 430 µM
- Kd for ATP binding relative to that of p[NH]ppA ([1]; ATP at 10 °C versus p[NH]ppA at 23 °C): > 7 fold
- Km ([3]; MIANS-labelled MsbA): 410 ± 40 µM
- Km ([3]; unlabelled MsbA): 520 ± 40 µM
- Kd [2, 7]: 950 ± 230 µM
- Maximal quenching (ΔFmax/F0×100) [2, 7]: 5.45±0.41%
- Kd ([2]; 10 °C, titrated after lipid A): 2030 ± 300 µM
- Maximal quenching (ΔFmax/F0×100) ([2]; 10 °C, titrated after lipid A): 12.0±0.78%
- Effect of lipid A pre-binding on ligand binding affinity (in words) [2]: relatively unaffected
Molecule: Nc1ncnc2c1ncn2[C@@H]1O[C@H](COP(=O)(O)OP(=O)(O)OP(=O)(O)O)[C@@H](O)[C@H]1O [ATP]

- Concentration-dependent quenching of MIANS fluorescence [1]: No concentration-dependent quenching
Molecule: CC1COc2c(N3CCN(C)CC3)c(F)cc3c(=O)c(C(=O)O)cn1c23 (centres unmarked) [ofloxacin]

- Concentration-dependent quenching of MIANS fluorescence [1]: No concentration-dependent quenching
Molecule: CC1(C)S[C@@H]2[C@H](NC(=O)[C@H](N)c3ccccc3)C(=O)N2[C@H]1C(=O)O [ampicillin]

- Kd [1, 8]: 8.56 ± 0.79 µM
- Initial rate of labelling [4]: 85.0±3.1 ms^−1
- Labelling efficiency [4]: 78.8±1.0%
Molecule: O=c1c(O)c(-c2ccc(O)c(O)c2)oc2cc(O)cc(O)c12 [Quercetin]

- Kd [1, 8]: 1.26 ± 0.09 µM
- Initial rate of labelling [4]: 71.0±2.6 ms^−1
- Labelling efficiency [4]: 82.2±3.6%
Molecule: COc1ccc(CCN(C)CCCC(C#N)(c2ccc(OC)c(OC)c2)C(C)C)cc1OC (centres unmarked) [Verapamil]

- Kd [1, 8]: 1.2 ± 0.14 µM
- Initial rate of labelling [4]: 182±3.4 ms^−1
- Labelling efficiency [4]: 105±4.5%
- Initial rate of labelling ([4]; listed as vinblastine): affected the least
- Binding affinity of drug after prior binding of nucleotide (in words) [2]: reduced
Molecule: CC[C@]1(O)C[C@@H]2CN(CCc3c([nH]c4ccccc34)[C@@](C(=O)OC)(c3cc4c(cc3OC)N(C)[C@H]3[C@@](O)(C(=O)OC)[C@H](OC(C)=O)[C@]5(CC)C=CCN6CC[C@]43[C@@H]65)C2)C1 [Vinblastine]

- Kd [1, 5]: 800 ± 200 µM
- Maximal quenching (ΔFmax/F0×100) [1, 5]: 7.84±0.80%
Molecule: Nc1ncnc2c1ncn2[C@@H]1O[C@H](COP(=O)(O)O)[C@@H](O)[C@H]1O [AMP]
